2 compounds from ChEMBL document CHEMBL1123786, “Design of nonpeptidal ligands for a peptide receptor: cholecystokinin antagonists” (J Med Chem, 1987) can be followed below.

pIC50: −log10 of the molar value. Where only a bound is given, the exact number is not on record here.

For one assay, the target named is T1, Cholecystokinin receptor (Rattus norvegicus, UniProt P30551+P30553).
T1 sequence (P30551 whole entry): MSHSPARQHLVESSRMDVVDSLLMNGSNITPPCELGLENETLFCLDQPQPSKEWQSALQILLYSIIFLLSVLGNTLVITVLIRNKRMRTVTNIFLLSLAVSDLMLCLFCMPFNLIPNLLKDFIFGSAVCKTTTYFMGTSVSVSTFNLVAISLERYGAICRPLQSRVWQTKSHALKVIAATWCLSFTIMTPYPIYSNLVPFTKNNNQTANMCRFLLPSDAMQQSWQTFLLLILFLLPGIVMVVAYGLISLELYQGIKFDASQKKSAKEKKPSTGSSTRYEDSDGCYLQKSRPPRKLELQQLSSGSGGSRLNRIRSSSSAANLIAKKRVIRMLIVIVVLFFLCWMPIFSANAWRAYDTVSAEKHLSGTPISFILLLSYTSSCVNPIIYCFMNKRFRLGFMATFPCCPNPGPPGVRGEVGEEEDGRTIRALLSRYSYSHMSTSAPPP
T1 sequence (P30553 whole entry): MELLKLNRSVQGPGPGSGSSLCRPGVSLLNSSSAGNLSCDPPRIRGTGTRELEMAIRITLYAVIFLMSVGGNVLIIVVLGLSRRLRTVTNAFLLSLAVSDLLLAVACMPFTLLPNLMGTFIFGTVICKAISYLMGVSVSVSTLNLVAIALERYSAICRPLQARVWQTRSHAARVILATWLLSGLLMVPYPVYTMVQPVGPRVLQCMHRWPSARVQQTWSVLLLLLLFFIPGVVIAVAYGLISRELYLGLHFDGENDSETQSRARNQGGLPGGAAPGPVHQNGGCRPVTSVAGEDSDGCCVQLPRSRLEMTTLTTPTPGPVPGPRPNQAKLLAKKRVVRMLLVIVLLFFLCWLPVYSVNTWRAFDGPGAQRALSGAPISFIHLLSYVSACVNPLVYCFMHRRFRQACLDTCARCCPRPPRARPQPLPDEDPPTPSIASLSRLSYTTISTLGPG
The format is protein assay.

Assay [1] deals with Mus musculus. Description: In vivo activity on the basis of the ability to antagonize CCK-8 inhibition of charcoal meal gastric emptying in mice after oral administration. The format is functional. The settings on record: Stomach. The procedure, abridged: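 Oral dosing of mice (N ≥ 10/dose) 1 h before sc CCK-8 at 80 μg/kg. The charcoal meal followed CCK-8 by 5 min, with gastric emptying scored 5 min after that. ED50 was obtained by regression analysis using at least three dose levels.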

The next assay is filed under the species Rattus norvegicus. Description: Selectivity of binding to pancreatic CCK and brain benzodiazepine receptors, ratio of IC50.
Assay [2] concerns the target GABA-A receptor; anion channel. Description: Displacement of [3H]flunitrazepam from GABA-A benzodiazepine receptor of guinea pig brain. Also on record: species or system Cavia porcellus. (In general: Loss of bound radioactivity is the signal in a displacement assay; it reports binding, not function.)
In assay [3] the test system is Mus musculus. Description: In vivo activity on the basis of the ability to antagonize CCK-8 inhibition of charcoal meal gastric emptying in mice after intraperitoneal administration. The format is functional. To be noted: Stomach, ip. The procedure, abridged: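 Mice dosed intraperitoneally 1 h before CCK-8 (80 μg/kg, sc), N ≥ 10/dose. A charcoal meal was given 5 min after CCK-8 and gastric emptying was measured 5 min later. ED50 was derived by regression from at least three dose levels.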

For orientation: IC50 means the midpoint of a concentration-inhibition curve. Lower therefore signals inhibition by little substance. One may read the ED50 as the dose at which the effect has come halfway, by size or by number of responders. Usually pIC50 stands for the negative decadic logarithm of the IC50, by convention in mol/L. With `Cc1nnc2n1-c1ccccc1C(c1ccccc1F)=N[C@@H]2Cc1c[nH]c2ccccc12`, the IC50 against Cholecystokinin receptor is 1200 nM. In the assay with Mus musculus [1], this compound yielded a 50% effective dose (ED50) of 76 mg/kg. Further, the Ratio in the assay filed under Rattus norvegicus came to 1.5. In addition, the pIC50 in assay [2] was 6.10.
Compound `CN1C(=O)[C@@H](Cc2c[nH]c3ccccc23)N=C(c2ccccc2F)c2ccccc21` returned an IC50 on Cholecystokinin receptor of 270 nM. For the same compound, the ED50 turned out to be 25 mg/kg in the assay with Mus musculus [1] and 15 mg/kg in the assay with Mus musculus [3]. In assay [2], this compound gave a pIC50 below 4.00.
